pIC50: −log10 of the molar value.

The test system of data set [1] is Plasmodium falciparum. Nature of the data set: Antiplasmodial activity against chloroquine-sensitive asexual blood stage of Plasmodium falciparum NF54 infected in human RBC assessed as reduction in [3H]hypoxanthine incorporation preincubated for 48 hrs followed by [3H]hypoxanthine addition measured after 24 hrs by liquid scintillation counting method. It is filed as functional, organism-based. The procedure, abridged: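 Asexual blood-stage P. falciparum NF54 assay, run as a modified [3H]-hypoxanthine incorporation assay. Values are the mean of n ≥ 2 assays; determinations differing more than 3-fold were excluded. Chloroquine and artesunate served as controls.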

A further data set relates to Hemozoin. Nature of the data set: Inhibition of beta hematin formation after 5 hrs by NP40 detergent-based assay.
The subject of data set [2] is Plasmodium falciparum. Put plainly: Antiplasmodial activity against chloroquine-resistant asexual blood stage of Plasmodium falciparum K1 infected in human RBC assessed as reduction in [3H]hypoxanthine incorporation preincubated for 48 hrs followed by [3H]hypoxanthine addition measured after 24 hrs by liquid scintillation counting method. It is filed as functional, organism-based. The procedure, abridged: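 Asexual blood-stage P. falciparum K1 (multidrug resistant) screened by modified [3H]-hypoxanthine incorporation assay; IC50 as mean of n ≥ 2 assays, replicates differing above 3-fold excluded; chloroquine and artesunate controls.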

Data set [3] in a line: Resistance index, ratio of IC50 for chloroquine-resistant asexual blood stage of Plasmodium falciparum K1 infected in human RBC to IC50 for chloroquine-sensitive asexual blood stage of Plasmodium falciparum NF54 infected in human RBC. It counts as functional.
For another data set, the system named is CHO. Put plainly: Cytotoxicity against CHO cells after 48 hrs by MTT assay. It is filed as cell-based. The conditions noted are these: Cricetulus griseus. In general terms: Tetrazolium assays rely on reduction of a dye to a coloured formazan, in cell work by metabolically active cells.
The nature of data set [4]: Selectivity index, ratio of IC50 for CHO cells to IC50 for chloroquine-sensitive asexual blood stage of Plasmodium falciparum NF54 infected in human RBC. The conditions noted are these: Chinese hamster, read-out: Ratio IC50. It counts as toxicity. The essentials: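 Selectivity index taken as the ratio of the CHO-cell IC50 to the P. falciparum NF54 IC50.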
Data set [5] concerns Plasmodium falciparum. Put plainly: Antiplasmodial activity against chloroquine-sensitive final late stage of Plasmodium falciparum NF54-Mal8p1.16-GFP-Luc gametocytes after 24 hrs by BacTiter-Glo assay. It counts as functional, organism-based. The conditions noted are these: NF54, 24 h. The essentials: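 Late-stage PfNF54 gametocytes produced in vitro; gametocytocidal IC50 via luciferase reporter and ATP bioluminescence platforms; n=3 independent biological replicates in technical triplicates, ± S.E.M.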

For `CS(=O)(=O)c1ccc(Nc2cc(C(F)(F)F)c(C#N)c3nc4ccccc4n23)cc1`, the pIC50 (commonly −log10 of the IC50, conventionally taken in molar units) with Plasmodium falciparum [1] was below 5.63. Still for that read-out and setting: with `COC(=O)c1ccc(Nc2cc(C(F)(F)F)c(C#N)c3nc4ccccc4n23)cc1` the figure was 5.80; with `N#Cc1c(C(F)(F)F)cc(NCc2ccccc2)n2c1nc1ccccc12`, 5.21. On the same count and under the same terms, as for `N#Cc1c(C(F)(F)F)cc(NCc2ccc(O)cc2)n2c1nc1ccccc12`, the figure is 5.06; as for `N#Cc1c(C(F)(F)F)cc(Nc2ccnc(F)c2)n2c1nc1ccccc12`, below 5.60. For the compound `N#Cc1c(C(F)(F)F)cc(N2CCNCC2)n2c1nc1cc(Cl)c(Cl)cc12`, the pIC50 in the data set on Plasmodium falciparum [1] was 5.09. Same read-out and setting: with `N#Cc1c(C(F)(F)F)cc(N2CCNCC2)n2c1nc1ccccc12` the figure was 5.00. As to `N#Cc1c(C(F)(F)F)cc(NS(=O)(=O)c2ccccn2)n2c1nc1cc(Cl)c(Cl)cc12`, the pIC50 is below 5.22 with Plasmodium falciparum [1] and below 4.00 in the data set on Hemozoin.

`CN(C)C(=O)c1ccc(Nc2cc(C(F)(F)F)c(C#N)c3nc4ccccc4n23)cc1`: the pIC50 in the data set on Plasmodium falciparum [1] is below 5.63. In the case of `COc1ccc(CNc2cc(C(F)(F)F)c(C#N)c3nc4ccccc4n23)cc1`, the negative logarithm of the IC50 (pIC50) in the data set with Plasmodium falciparum [1] is 5.50.

Take `CCCOc1ccc(Nc2cc(C(F)(F)F)c(C#N)c3nc4ccccc4n23)cc1`: the pIC50 in the data set on Plasmodium falciparum [1] was 5.94.

With `CN(C)C(=O)c1ccc(CNc2cc(C(F)(F)F)c(C#N)c3nc4ccccc4n23)cc1`, in the data set with Plasmodium falciparum [1], the pIC50 is below 5.64. Still for that read-out and setting: as for `CNC(=O)c1ccc(CNc2cc(C(F)(F)F)c(C#N)c3nc4ccccc4n23)cc1`, the figure is below 5.63. Same read-out and setting: with `N#Cc1ccc(Nc2cc(C(F)(F)F)c(C#N)c3nc4ccccc4n23)cc1` the figure was 5.63.

Turning to `FC(F)(F)Oc1ccc(Nc2cc(C(F)(F)F)cc3nc4ccccc4n23)cc1`, the pIC50 is 5.37 in the data set with Plasmodium falciparum [1] and 5.47 in the data set on Plasmodium falciparum [2]. In data set [3], the Ratio IC50 worked out at 0.79. Taken in the same sequence, the figures for `N#Cc1c(C(F)(F)F)cc(Nc2ccccc2OC(F)(F)F)n2c1nc1ccccc12` were 6.06, 6.21 and 0.71. On to `N#Cc1c(C(F)(F)F)cc(NCc2ccccn2)n2c1nc1ccccc12`, for which the pIC50 in the data set on Plasmodium falciparum [1] is 5.94; with Plasmodium falciparum [2], 5.79; in the data set with Hemozoin, below 4.00; with CHO, below 3.57. For the same compound, the Ratio IC50 in data set [3] came to 1.41. The selectivity ratio in data set [4] is above 234. Turning to `N#Cc1c(C(F)(F)F)cc(NCc2cnccn2)n2c1nc1ccccc12`, the pIC50 with Plasmodium falciparum [1] was 5.59. As to `N#Cc1c(C(F)(F)F)cc(Nc2cnccn2)n2c1nc1ccccc12`, the pIC50 in the data set with Plasmodium falciparum [1] was 5.35. On the same count and under the same terms, as for `COc1ccc(Nc2cc(C(F)(F)F)c(C#N)c3nc4ccccc4n23)cc1`, the figure is 5.65; as for `NC(=O)c1c(C(F)(F)F)cc(NCc2ccc(F)cc2)n2c1nc1ccccc12`, below 5.22. Same read-out and setting: with `N#Cc1c(C(F)(F)F)cc(NCc2ccc(S(N)(=O)=O)cc2)n2c1nc1ccccc12` the figure was 4.99. On the same count and under the same terms, as for `CC(C)c1ccc(Nc2cc(C(F)(F)F)c(C#N)c3nc4ccccc4n23)cc1`, the figure is 6.00.

For the compound `CC(Nc1cc(C(F)(F)F)c(C#N)c2nc3ccccc3n12)c1ccc(S(C)(=O)=O)cc1` (stereo not drawn), the negative logarithm of the IC50 (pIC50) in the data set on Plasmodium falciparum [1] is below 5.57; with Hemozoin it was below 4.00. In the case of `C[C@H]1[C@H](OC(=O)CCC(=O)O)O[C@@H]2O[C@@]3(C)CC[C@H]4[C@H](C)CC[C@@H]1[C@@]24OO3` [ARTESUNATE], the negative-log IC50 (pIC50) in the data set with Plasmodium falciparum [1] is 8.40; in the data set with Plasmodium falciparum [2], 8.52. With `CS(=O)(=O)c1ccc(CNc2cc(C(F)(F)F)c(C#N)c3nc4ccccc4n23)cc1`, the pIC50 in the data set on Plasmodium falciparum [1] was 4.90. As for `N#Cc1c(C(F)(F)F)cc(NS(=O)(=O)c2ccc(OC(F)(F)F)cc2)n2c1nc1cc(Cl)c(Cl)cc12`, the negative logarithm of the IC50 (pIC50) in the data set on Plasmodium falciparum [1] was 5.17; in the data set on Plasmodium falciparum [2] it was 5.23; in the data set on Hemozoin, 4.11. Also, the Ratio IC50 in data set [3] turned out to be 0.87. Take `N#Cc1c(C(F)(F)F)cc(NCc2cccnc2)n2c1nc1ccccc12`: the pIC50 in the data set on Plasmodium falciparum [1] was below 5.57. With `N#Cc1c(C(F)(F)F)cc(NCc2ccc(F)cc2)n2c1nc1cc(Cl)cc(Cl)c12`, the negative-log IC50 (pIC50) in the data set on Plasmodium falciparum [1] is 6.51; in the data set with Plasmodium falciparum [2] it was 6.68; in the data set on Plasmodium falciparum [5], 6.13; in the data set with CHO, 5.78. On to `N#Cc1c(C(F)(F)F)cc(Nc2cccc(OC(F)(F)F)c2)n2c1nc1ccccc12`, for which the figures for the pIC50 in the data set with Plasmodium falciparum [1] and with Plasmodium falciparum [2] were 6.41 and 6.64, respectively. The Ratio IC50 in data set [3] came out at 0.58. Compound `CN(C)c1ccc2nc3ccc(N(C)C)cc3[s+]c2c1` [METHYLENE BLUE ANHYDROUS] gave a pIC50 in the data set with Plasmodium falciparum [5] of 6.05. `Cc1csc(Nc2cc(C(F)(F)F)c(C#N)c3nc4ccccc4n23)n1`: in the data set on Plasmodium falciparum [1], the negative logarithm of the IC50 (pIC50) was below 5.55. With `N#Cc1c(C(F)(F)F)cc(Nc2ccc(OC(F)(F)F)cc2)n2c1nc1cc(Cl)c(Cl)cc12`, the figures for the pIC50 in the data set on Plasmodium falciparum [1] and in the data set on Hemozoin were below 5.71 and 4.49, respectively.

Regarding `NC(=O)c1c(C(F)(F)F)cc(NCc2ccc(OC(F)(F)F)cc2)n2c1nc1ccccc12`, the negative logarithm of the IC50 (pIC50) in the data set on Plasmodium falciparum [1] was 5.29; in the data set on Plasmodium falciparum [2], 5.12. Further, the Ratio IC50 in data set [3] is 1.47. For the compound `COc1ncnc(Nc2cc(C(F)(F)F)c(C#N)c3nc4ccccc4n23)c1OC`, the pIC50 with Plasmodium falciparum [1] was below 5.55. Consider `Cc1ccc(Nc2cc(C(F)(F)F)c(C#N)c3nc4ccccc4n23)cc1`, for which the pIC50 in the data set with Plasmodium falciparum [1] was 5.67.

Turning to `N#Cc1c(C(F)(F)F)cc(Nc2ccc(CN3CCOCC3)cc2)n2c1nc1ccccc12`, the pIC50 was below 5.66 in the data set with Plasmodium falciparum [1] and 4.30 in the data set on Hemozoin. Turning to `NC(=O)c1c(C(F)(F)F)cc(NCc2ccccn2)n2c1nc1ccccc12`, the pIC50 in the data set on Plasmodium falciparum [1] and in the data set on Plasmodium falciparum [2] was below 5.00 in each case. With `COC(=O)c1c(C(F)(F)F)cc(Nc2ccc(OC(F)(F)F)cc2)n2c1nc1ccccc12`, the negative-log IC50 (pIC50) with Plasmodium falciparum [1] is 5.26. Consider `CN(C)c1ccc(CNc2cc(C(F)(F)F)c(C#N)c3nc4ccccc4n23)cc1`, for which the pIC50 in the data set with Plasmodium falciparum [1] is 5.53. The same measure, in the same setting: with `N#Cc1c(C(F)(F)F)cc(NCc2ncccn2)n2c1nc1ccccc12` the figure was 5.32; with `CN(Cc1ccccn1)c1cc(C(F)(F)F)c(C#N)c2nc3ccccc3n12`, below 5.57; with `CN(C)c1ccc(Nc2cc(C(F)(F)F)c(C#N)c3nc4ccccc4n23)cc1`, 5.25.

Consider `N#Cc1ccc(S(=O)(=O)Nc2cc(C(F)(F)F)c(C#N)c3nc4cc(Cl)c(Cl)cc4n23)cc1`, for which, in the data set on Plasmodium falciparum [1], the negative-log IC50 (pIC50) is 5.25. On the same count and under the same terms, as for `CC(C)c1ccc(CNc2cc(C(F)(F)F)c(C#N)c3nc4ccccc4n23)cc1`, the figure is 5.62. For the compound `Cc1ccc(CNc2cc(C(F)(F)F)c(C#N)c3nc4ccccc4n23)cc1`, the figures for the pIC50 in the data set with Plasmodium falciparum [1] and in the data set with CHO were 5.83 and 4.60, respectively. For the same compound, the selectivity ratio in data set [4] is 17.

As for `CC(Nc1cc(C(F)(F)F)c(C#N)c2nc3cc(Cl)c(Cl)cc3n12)c1ccc(S(C)(=O)=O)cc1` (stereo not drawn), the negative logarithm of the IC50 (pIC50) in the data set with Plasmodium falciparum [1] is 5.30; with Hemozoin, 4.49. Turning to `N#Cc1c(C(F)(F)F)cc(Nc2ccccc2)n2c1nc1ccccc12`, the pIC50 with Plasmodium falciparum [1] is below 5.55.

For `N#Cc1c(C(F)(F)F)cc(NCc2ccncc2)n2c1nc1ccccc12`, the pIC50 in the data set with Plasmodium falciparum [1] was below 5.57. Still for that read-out and setting: as for `N#Cc1c(C(F)(F)F)cc(Nc2ncccn2)n2c1nc1ccccc12`, the figure is below 5.57. As for `CS(=O)(=O)c1ccc(CNc2cc(C(F)(F)F)c(C#N)c3nc4cc(Cl)c(Cl)cc4n23)cc1`, the pIC50 with Plasmodium falciparum [1] was 5.27; with Plasmodium falciparum [2], 5.25; in the data set with Hemozoin, below 4.00. Moreover, in data set [3], the Ratio IC50 came to 1.05. With `CNC(=O)c1ccc(Nc2cc(C(F)(F)F)c(C#N)c3nc4ccccc4n23)cc1`, the negative-log IC50 (pIC50) with Plasmodium falciparum [1] is below 5.00.

Values taken from ChEMBL document CHEMBL4371072, “Structure-Activity Relationship Studies and Plasmodium Life Cycle Profiling Identifies Pan-Active N-Aryl-3-trifluoromethyl Pyrido[1,2- a]benzimidazoles Which Are Efficacious in an in Vivo Mouse Model of Malaria” (J Med Chem, 2019).
